One assay deals with Melanocortin receptor 4 (Mus musculus, UniProt P56450). Kind of assay: Agonist activity at mouse MC4 receptor expressed in HEK293 cells after 6 hrs by cAMP-based beta-galactosidase reporter gene assay. An outline of the steps:
(§1)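 HEK-293 cells stably expressing the mouse receptor, kept in DMEM with 10% fetal calf serum, transfected with CRE/β-galactosidase reporter. Efficacy is relative to NDP-MSH on the same plate. EC50 is the mean of duplicate wells from three or more independent experiments, fitted by nonlinear least squares.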

The target in a further assay is Melanocortin receptor 3 (Mus musculus, UniProt P33033). The experiment in a line: Agonist activity at mouse MC3 receptor expressed in HEK293 cells after 6 hrs by cAMP-based beta-galactosidase reporter gene assay. The essentials: as §1
A general note: In a reporter assay the amount or activity of a reporter protein is the signal.

The target of assay [1] is Melanocyte-stimulating hormone receptor (Mus musculus, UniProt Q01727). Kind of assay: Agonist activity at mouse MC1 receptor expressed in HEK293 cells after 6 hrs by cAMP-based beta-galactosidase reporter gene assay. An outline of the steps:
as §1

Another assay concerns the target Melanocortin receptor 5 (Mus musculus, UniProt P41149). Kind of assay: Agonist activity at mouse MC5 receptor expressed in HEK293 cells after 6 hrs by cAMP-based beta-galactosidase reporter gene assay. The essentials: as §1

Sequence of Melanocortin receptor 3 (P33033 whole entry): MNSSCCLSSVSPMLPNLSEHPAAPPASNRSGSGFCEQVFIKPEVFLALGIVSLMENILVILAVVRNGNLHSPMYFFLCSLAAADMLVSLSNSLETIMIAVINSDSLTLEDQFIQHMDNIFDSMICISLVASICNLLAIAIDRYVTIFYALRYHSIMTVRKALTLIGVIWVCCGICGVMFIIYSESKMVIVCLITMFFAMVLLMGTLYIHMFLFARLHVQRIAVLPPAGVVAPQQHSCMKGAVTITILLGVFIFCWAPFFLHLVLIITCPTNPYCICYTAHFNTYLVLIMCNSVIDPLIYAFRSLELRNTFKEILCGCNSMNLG
Sequence of Melanocyte-stimulating hormone receptor (Q01727 whole entry): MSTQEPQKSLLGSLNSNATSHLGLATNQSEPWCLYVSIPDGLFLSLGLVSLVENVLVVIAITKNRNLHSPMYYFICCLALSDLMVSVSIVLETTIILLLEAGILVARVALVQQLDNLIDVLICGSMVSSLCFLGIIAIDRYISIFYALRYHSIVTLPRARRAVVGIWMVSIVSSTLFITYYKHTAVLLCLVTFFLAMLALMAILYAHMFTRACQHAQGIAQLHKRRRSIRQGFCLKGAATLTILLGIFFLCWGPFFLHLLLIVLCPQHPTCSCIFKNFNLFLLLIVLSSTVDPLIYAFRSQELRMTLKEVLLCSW
Sequence of Melanocortin receptor 4 (P56450 whole entry): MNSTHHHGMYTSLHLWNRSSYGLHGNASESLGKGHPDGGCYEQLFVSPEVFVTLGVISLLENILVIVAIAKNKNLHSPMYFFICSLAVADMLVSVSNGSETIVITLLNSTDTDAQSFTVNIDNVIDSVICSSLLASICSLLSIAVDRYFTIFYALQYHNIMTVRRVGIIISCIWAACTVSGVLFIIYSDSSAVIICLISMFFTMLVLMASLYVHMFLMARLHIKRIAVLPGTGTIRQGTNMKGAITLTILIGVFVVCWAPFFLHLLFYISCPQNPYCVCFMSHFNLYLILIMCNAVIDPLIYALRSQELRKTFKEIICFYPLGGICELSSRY
Sequence of Melanocortin receptor 5 (P41149 whole entry): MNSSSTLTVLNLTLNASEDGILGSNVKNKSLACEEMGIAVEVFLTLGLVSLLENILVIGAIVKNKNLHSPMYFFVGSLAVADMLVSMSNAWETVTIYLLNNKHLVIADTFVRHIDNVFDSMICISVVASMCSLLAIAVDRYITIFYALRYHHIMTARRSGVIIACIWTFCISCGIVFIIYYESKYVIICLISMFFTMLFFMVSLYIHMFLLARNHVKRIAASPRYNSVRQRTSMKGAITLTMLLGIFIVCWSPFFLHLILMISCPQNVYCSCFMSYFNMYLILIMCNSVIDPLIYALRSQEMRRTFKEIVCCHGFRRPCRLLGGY

In the case of `C[C@@H]1NC(=O)[C@H](CC(N)=O)NC(=O)[C@@H](Cc2c[nH]c3ccccc23)[C@]23CCCN2C(=O)[C@@H](CSCC3=O)NC(=O)[C@@H](Cc2ccccc2)NC(=O)[C@H](Cc2cnc[nH]2)NC(=O)[C@@H](NC(=O)[C@@H](N)Cc2ccc(O)cc2)CSSC[C@@H](C(=O)N[C@@H](Cc2ccc(O)cc2)C(N)=O)NC(=O)[C@H](Cc2ccccc2)NC1=O`, the EC50 at Melanocortin receptor 4 is 1270 nM; on Melanocortin receptor 3, 7120 nM; in assay [1] it was 16 nM; at Melanocortin receptor 5 it was 630 nM.

One may read the EC50 as the concentration that produces a half-maximal response. A higher EC50 goes with a need for much substance.

The values are drawn from BindingDB's records for doi:10.1021/jm301253y (University of Florida, 2013).
